Measurements taken from ChEMBL document CHEMBL1124220 (J Med Chem, 1988).
Starred links: 1 amine or outer side, 2 acyl side, 3 side chain; linkers in the order of their positions; H or OH if unused. Non-standard residues stand in square brackets, D forms with d. Residues, ends and D or L forms follow the SMILES beside them. Ala(imidazol-2-yl) = N[C@@H](Cc1ncc[nH]1)C(=O)O; X2 = O=C([C@H](CCc1ncc[nH]1)N[*:1])[*:2]; Phe(4-NH2) = Nc1ccc(C[C@H](N)C(=O)O)cc1; 3Thi = N[C@@H](Cc1ccsc1)C(=O)O; Aib = CC(C)(N)C(=O)O; Sar = CNCC(=O)O

Assays:
Type in all cases: functional
[1] = species: Oryctolagus cuniculus; test: In vitro agonist angiotensin II like activity was measured in the rabbit aorta strip assay
Summary of the method: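 Isolated rabbit aortic strips in vitro. Agonist (AII-like) activity expressed as percent of the activity of AII.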

[2] = system: Rattus norvegicus; test: In vivo agonist angiotensin II like activity was measured in rat blood pressure assay; set-up: concentration or dose not given beside the values
Summary of the method: (§1)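 Rat blood pressure in vivo. Residual AII-like activity read as the pressor rise (mmHg) after a 1-μg intravenous bolus of compound. Mean of at least five tests with standard error.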

[3] = system: Rattus norvegicus; test: In vivo agonist angiotensin II like activity was measured in rat blood pressure increase by a 1 ug iv injection; summary of the method: as §1
[4] = system: Rattus norvegicus; test: Antagonist activity ID50 was measured in vivo in the rat blood pressure assay
Summary of the method: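 Rat blood pressure in vivo, 250-g rats, compound given by infusion. AII dose-response curves measured before and during the infusion. ID50 expressed as ng/rat per min. Mean of at least five tests with standard error.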

## CC[C@H](C)[C@H](NC(=O)[C@@H]1CCCN1C(=O)[C@@H](Cc1c[nH]cn1)NC(=O)[C@@H](NC(=O)[C@H](Cc1ccc(O)cc1)NC(=O)[C@@H](NC(=O)[C@H](CCCN=C(N)N)NC(=O)CNC)C(C)C)[C@@H](C)CC)C(=O)O
[1]
  Activity: 0%

## CC[C@H](C)[C@H](NC(=O)[C@H](Cc1ccc(O)cc1)NC(=O)[C@@H](NC(=O)[C@H](N)CCCCN)C(C)C)C(=O)N[C@@H](Cc1c[nH]cn1)C(=O)N1CCC[C@H]1C(=O)N[C@@H](Cc1ccccc1)C(=O)O
[2]
  Activity: 23%

## CC[C@H](C)[C@H](NC(=O)[C@H](Cc1ccc(O)cc1)NC(=O)[C@@H](NC(=O)[C@@H](N)CCCN)C(C)C)C(=O)N[C@@H](Cc1c[nH]cn1)C(=O)N1CCC[C@H]1C(=O)N[C@@H](Cc1ccccc1)C(=O)O
[2]
  Activity: 3%

## CC[C@H](C)[C@H](NC(=O)[C@H](Cc1ccc(O)cc1)NC(=O)[C@@H](NC(=O)[C@H](N)CCCN)C(C)C)C(=O)N[C@@H](Cc1c[nH]cn1)C(=O)N1CCC[C@H]1C(=O)N[C@@H](Cc1ccccc1)C(=O)O
[2]
  Activity: 23%

## CC[C@H](C)[C@H](NC(=O)[C@@H]1CCCN1C(=O)[C@H](Cc1c[nH]cn1)NC(=O)[C@@H](NC(=O)[C@H](Cc1ccc(O)cc1)NC(=O)[C@@H](NC(=O)[C@H](CCCCN=C(N)N)NC(=O)CNC)C(C)C)[C@@H](C)CC)C(=O)O
[3]
  BP increase: 7.5 mmHg
[4]
  ID50: 50 ng min-1 rat-1
[1]
  Activity: 0%

## CC[C@H](C)[C@H](NC(=O)[C@H](Cc1ccc(O)cc1)NC(=O)[C@@H](NC(=O)[C@H](CCCN=C(N)N)NC(=O)[C@@H](N)CC(=O)O)C(C)C)C(=O)N[C@@H](Cc1cncn1C)C(=O)N1CCC[C@H]1C(=O)N[C@@H](Cc1ccccc1)C(=O)O
[2]
  Activity: 0.05%

## CC[C@H](C)[C@H](NC(=O)[C@@H]1CCCN1C(=O)[C@H](Cc1cncn1C)NC(=O)[C@@H](NC(=O)[C@H](Cc1ccc(O)cc1)NC(=O)[C@@H](NC(=O)[C@H](CCCN=C(N)N)NC(=O)CNC)C(C)C)[C@@H](C)CC)C(=O)O
[3]
  BP increase: 2.5 mmHg
[4]
  ID50: 100 ng min-1 rat-1
[1]
  Activity: 0%

## CC[C@H](C)[C@H](NC(=O)[C@@H]1CCCN1C(=O)[C@H](Cc1c[nH]cn1)NC(=O)[C@@H](NC(=O)[C@H](Cc1ccc(O)cc1)NC(=O)[C@@H](NC(=O)[C@H](CCCNC(N)=O)NC(=O)CNC)C(C)C)[C@@H](C)CC)C(=O)O
[3]
  BP increase: 25 mmHg
[1]
  Activity: 0%

## CC[C@H](N)C(=O)N[C@H](C(=O)N[C@@H](Cc1ccc(O)cc1)C(=O)N[C@H](C(=O)N[C@@H](Cc1c[nH]cn1)C(=O)N1CCC[C@H]1C(=O)N[C@@H](Cc1ccccc1)C(=O)O)[C@@H](C)CC)C(C)C
[2]
  Activity: 0.92%

## CC[C@H](C)[C@H](NC(=O)[C@H](Cc1ccc(O)cc1)NC(=O)[C@@H](NC(=O)[C@@H](N)CCCCN)C(C)C)C(=O)N[C@@H](Cc1c[nH]cn1)C(=O)N1CCC[C@H]1C(=O)N[C@@H](Cc1ccccc1)C(=O)O
[2]
  Activity: 3%

## CC[C@H](C)[C@H](NC(=O)[C@@H]1CCCN1C(=O)[C@H](Cc1c[nH]cn1)NC(=O)[C@@H](NC(=O)[C@H](Cc1ccc(O)cc1)NC(=O)[C@@H](NC(=O)[C@@H](N)CCCN=C(N)N)C(C)C)[C@@H](C)CC)C(=O)O
[3]
  BP increase: 5 mmHg
[4]
  ID50: 200 ng min-1 rat-1
[1]
  Activity: 0%

## CC[C@H](C)[C@H](NC(=O)[C@H](Cc1ccc(O)cc1)NC(=O)[C@@H](NC(=O)[C@@H](C)N)C(C)C)C(=O)N[C@@H](Cc1c[nH]cn1)C(=O)N1CCC[C@H]1C(=O)N[C@@H](Cc1ccccc1)C(=O)O
[2]
  Activity: 48%

## CC[C@H](C)[C@H](NC(=O)[C@H](Cc1ccc(O)cc1)NC(=O)[C@@H](NC(=O)[C@H](C)N)C(C)C)C(=O)N[C@@H](Cc1c[nH]cn1)C(=O)N1CCC[C@H]1C(=O)N[C@@H](Cc1ccccc1)C(=O)O
[2]
  Activity: 3%

## CC[C@H](C)[C@H](NC(=O)[C@H](Cc1ccc(O)cc1)NC(=O)[C@@H](NC(=O)[C@H](N)CCCCN=C(N)N)C(C)C)C(=O)N[C@@H](Cc1c[nH]cn1)C(=O)N1CCC[C@H]1C(=O)N[C@@H](Cc1ccccc1)C(=O)O
[2]
  Activity: 11%

## CC[C@H](C)[C@H](NC(=O)[C@@H]1CCCN1C(=O)[C@H](Cc1c[nH]cn1)NC(=O)[C@@H](NC(=O)[C@H](Cc1ccc(O)cc1)NC(=O)[C@@H](NC(=O)[C@H](C)N)C(C)C)[C@@H](C)CC)C(=O)O
[1]
  Activity: 0%

## CC[C@H](C)[C@H](NC(=O)[C@H](Cc1ccc(O)cc1)NC(=O)[C@@H](NC(=O)[C@@H](C)NC)C(C)C)C(=O)N[C@@H](Cc1c[nH]cn1)C(=O)N1CCC[C@H]1C(=O)N[C@@H](Cc1ccccc1)C(=O)O
[3]
  BP increase: 85 mmHg
[1]
  Activity: 1.4%

## CC[C@H](C)[C@H](NC(=O)[C@H](Cc1ccc(O)cc1)NC(=O)[C@@H](NC(=O)[C@H](CCCN=C(N)N)NC(=O)[C@@H](N)CC(=O)O)C(C)C)C(=O)N[C@@H](Cc1cn(C)cn1)C(=O)N1CCC[C@H]1C(=O)N[C@@H](Cc1ccccc1)C(=O)O
[2]
  Activity: 5%

## CC[C@H](C)[C@H](NC(=O)[C@H](Cc1ccc(O)cc1)NC(=O)[C@@H](NC(=O)[C@H](CCCN=C(N)N)NC(=O)[C@@H](N)CC(=O)O)C(C)C)C(=O)N[C@@H](C)C(=O)N1CCC[C@H]1C(=O)N[C@@H](Cc1ccccc1)C(=O)O (H-DRVYIAPF-OH)
[2]
  Activity: 0.8%

## CC[C@H](C)[C@H](NC(=O)[C@H](Cc1ccc(O)cc1)NC(=O)[C@@H](NC(=O)[C@H](CCCN=C(N)N)NC(=O)[C@@H](N)CC(=O)O)C(C)C)C(=O)N[C@@H](Cc1ccccc1)C(=O)N1CCC[C@H]1C(=O)N[C@@H](Cc1ccccc1)C(=O)O (H-DRVYIFPF-OH)
[2]
  Activity: 5.1%

## CC[C@H](C)[C@H](NC(=O)[C@H](Cc1ccc(O)cc1)NC(=O)[C@@H](NC(=O)[C@H](CCCN=C(N)N)NC(=O)[C@@H](N)CC(=O)O)C(C)C)C(=O)N[C@@H](CCCCN)C(=O)N1CCC[C@H]1C(=O)N[C@@H](Cc1ccccc1)C(=O)O (H-DRVYIKPF-OH)
[3]
  Activity: 0.1%

## CC[C@H](C)[C@H](NC(=O)[C@H](Cc1ccc(O)cc1)NC(=O)[C@@H](NC(=O)[C@H](CCCN=C(N)N)NC(=O)[C@@H](N)CC(=O)O)C(C)C)C(=O)N[C@@H](Cc1ccsc1)C(=O)N1CCC[C@H]1C(=O)N[C@@H](Cc1ccccc1)C(=O)O (H-DRVYI[3Thi]PF-OH)
[2]
  Activity: 19.3%

## CC[C@H](C)[C@H](NC(=O)[C@H](Cc1ccc(O)cc1)NC(=O)[C@@H](NC(=O)[C@H](CCCN=C(N)N)NC(=O)[C@@H](N)CC(=O)O)C(C)C)C(=O)N[C@@H](Cc1ncc[nH]1)C(=O)N1CCC[C@H]1C(=O)N[C@@H](Cc1ccccc1)C(=O)O (H-DRVYI[Ala(imidazol-2-yl)]PF-OH)
[2]
  Activity: 0.4%

## CC[C@H](C)[C@H](NC(=O)[C@H](Cc1ccc(O)cc1)NC(=O)[C@@H](NC(=O)[C@H](CCCN=C(N)N)NC(=O)[C@@H](N)CC(=O)O)C(C)C)C(=O)N[C@@H](Cc1ccc(N)cc1)C(=O)N1CCC[C@H]1C(=O)N[C@@H](Cc1ccccc1)C(=O)O (H-DRVYI[Phe(4-NH2)]PF-OH)
[2]
  Activity: 0.05%

## CC[C@H](C)[C@H](NC(=O)[C@H](Cc1ccc(O)cc1)NC(=O)[C@@H](NC(=O)[C@H](CCCN=C(N)N)NC(=O)[C@@H](N)CC(=O)O)C(C)C)C(=O)N[C@@H](CCc1ncc[nH]1)C(=O)N1CCC[C@H]1C(=O)N[C@@H](Cc1ccccc1)C(=O)O (H-DRVYI[X2]PF-OH)
[2]
  Activity: 0.05%

## CC[C@H](C)[C@H](NC(=O)[C@H](Cc1ccc(O)cc1)NC(=O)[C@@H](NC(=O)[C@H](CCCN=C(N)N)NC(=O)[C@@H](N)CC(N)=O)C(C)C)C(=O)N[C@@H](Cc1c[nH]cn1)C(=O)N1CCC[C@H]1C(=O)N[C@@H](Cc1ccccc1)C(=O)O (H-NRVYIHPF-OH)
[2]
  Activity: 4%

## CC[C@H](C)[C@H](NC(=O)[C@H](Cc1ccc(O)cc1)NC(=O)[C@@H](NC(=O)C(C)(C)N)C(C)C)C(=O)N[C@@H](Cc1c[nH]cn1)C(=O)N1CCC[C@H]1C(=O)N[C@@H](Cc1ccccc1)C(=O)O (H-[Aib]VYIHPF-OH)
[3]
  BP increase: 60 mmHg
[1]
  Activity: 0%

## CC[C@H](C)[C@H](NC(=O)[C@@H]1CCCN1C(=O)[C@H](Cc1c[nH]cn1)NC(=O)[C@@H](NC(=O)[C@H](Cc1ccc(O)cc1)NC(=O)[C@@H](NC(=O)C(C)(C)N)C(C)C)[C@@H](C)CC)C(=O)O (H-[Aib]VYIHPI-OH)
[1]
  Activity: 0%

## CC[C@H](C)[C@H](NC(=O)[C@H](Cc1ccc(O)cc1)NC(=O)[C@@H](NC(=O)[C@H](CCCN=C(N)N)NC(=O)CNC)C(C)C)C(=O)N[C@@H](CC(=O)O)C(=O)N1CCC[C@H]1C(=O)N[C@H](C(=O)O)[C@@H](C)O (H-[Sar]RVYIDPT-OH)
[1]
  Activity: 0%

## CC[C@H](C)[C@H](NC(=O)[C@H](Cc1ccc(O)cc1)NC(=O)[C@@H](NC(=O)[C@H](CCCN=C(N)N)NC(=O)CNC)C(C)C)C(=O)N[C@@H](Cc1c[nH]cn1)C(=O)N1CCC[C@H]1C(=O)N[C@H](C(=O)O)[C@@H](C)O (H-[Sar]RVYIHPT-OH)
[1]
  Activity: 0.6%

## CC[C@H](C)[C@H](NC(=O)[C@@H]1CCCN1C(=O)[C@H](CCCCN)NC(=O)[C@@H](NC(=O)[C@H](Cc1ccc(O)cc1)NC(=O)[C@@H](NC(=O)[C@H](CCCN=C(N)N)NC(=O)CNC)C(C)C)[C@@H](C)CC)C(=O)O (H-[Sar]RVYIKPI-OH)
[1]
  Activity: 0%

## CC[C@H](C)[C@H](NC(=O)[C@H](Cc1ccc(O)cc1)NC(=O)[C@@H](NC(=O)CN(C)C(=O)CNC)C(C)C)C(=O)N[C@@H](Cc1c[nH]cn1)C(=O)N1CCC[C@H]1C(=O)N[C@H](C(=O)O)[C@@H](C)O (H-[Sar][Sar]VYIHPT-OH)
[1]
  Activity: 0%

## CC[C@H](C)[C@H](NC(=O)[C@H](Cc1ccc(O)cc1)NC(=O)[C@@H](NC(=O)[C@@H](N)CCCN=C(N)N)C(C)C)C(=O)N[C@@H](Cc1c[nH]cn1)C(=O)N1CCC[C@H]1C(=O)N[C@@H](Cc1ccccc1)C(=O)O (stereo in doubt; 5)
[2]
  Activity: 15%
[1]
  Activity: 47.4%

## CC[C@H](C)[C@H](NC(=O)[C@H](Cc1ccc(O)cc1)NC(=O)[C@@H](NC(=O)[C@@H](N)CCCN=C(N)N)C(C)C)C(=O)N[C@@H](Cc1c[nH]cn1)C(=O)N1CCC[C@H]1C(=O)N[C@@H](Cc1ccccc1)C(=O)O (stereo in doubt; 6)
[2]
  Activity: 33.3%
[1]
  Activity: 43.3%
